From ChEMBL document CHEMBL1921774, “Evaluation of 18F-labeled benzodioxine piperazine-based dopamine D4 receptor ligands: lipophilicity as a determinate of nonspecific binding” (J Med Chem, 2011)
Active and inactive are the calls of the source. No cut-off for these calls is given here.

Tests used:
D(2) dopamine receptor [1] = molecular target: T1, D(2) dopamine receptor (Homo sapiens, UniProt P14416); experiment: Displacement of [3H]spiperone from human dopamine D2long receptor expressed in CHO cells; assay type: cell-based
Outline: (§1)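 Membranes from CHO cells stably expressing each receptor, 2–6 μg protein per tube, competed against [³H]spiperone at 0.2 nM final. Competition curves were analyzed by nonlinear regression to give Ki.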

D(2) dopamine receptor [2] = molecular target: T1, D(2) dopamine receptor; experiment: Displacement of [3H]spiperone from human dopamine D2short receptor expressed in CHO cells; assay type: cell-based; outline: as §1
D(3) dopamine receptor = D(3) dopamine receptor (Homo sapiens, UniProt P35462); experiment: Displacement of [3H]spiperone from human dopamine D3 receptor expressed in CHO cells; assay type: cell-based; outline: as §1
D(4) dopamine receptor = molecular target: T2, D(4) dopamine receptor (Homo sapiens, UniProt P21917); experiment: Displacement of [3H]spiperone from human dopamine D4.4 receptor expressed in CHO cells; assay type: cell-based; outline: as §1
T2 sequence (P21917 whole entry): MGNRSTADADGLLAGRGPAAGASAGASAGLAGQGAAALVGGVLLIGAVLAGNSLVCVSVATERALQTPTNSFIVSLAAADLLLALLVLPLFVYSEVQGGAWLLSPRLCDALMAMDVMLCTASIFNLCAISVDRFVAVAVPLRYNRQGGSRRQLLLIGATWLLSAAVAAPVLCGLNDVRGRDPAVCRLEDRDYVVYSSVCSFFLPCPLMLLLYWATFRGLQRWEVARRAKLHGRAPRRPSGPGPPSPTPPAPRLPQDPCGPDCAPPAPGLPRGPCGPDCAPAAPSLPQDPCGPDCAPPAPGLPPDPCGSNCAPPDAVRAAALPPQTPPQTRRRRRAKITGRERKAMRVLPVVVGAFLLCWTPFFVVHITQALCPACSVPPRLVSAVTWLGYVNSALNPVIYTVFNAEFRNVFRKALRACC

[3] = molecular target: 5-hydroxytryptamine receptor 2A (Sus scrofa, UniProt P50129); experiment: Displacement of [3H]ketanserin from 5-HT2 receptor in porcine cortical membranes; assay type: cell membranes
Outline: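 Porcine cerebral cortex homogenate, 110 μg/mL protein per tube, with 0.5 nM [³H]ketanserin. Protein was measured by Lowry. Competition curves were fitted by nonlinear regression.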

[4] = Displacement of [3H]prazosin from adrenergic alpha1 receptor in porcine cortical membranes; assay type: cell membranes, Sus scrofa
Outline: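 Porcine cerebral cortex homogenate, 40 μg/mL protein per tube, with 0.2 nM [³H]prazosin. Protein was measured by Lowry. Competition curves were fitted by nonlinear regression.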

Homo sapiens [5] = species on record: Homo sapiens; experiment: Selectivity ratio of Ki for human dopamine D2long receptor to Ki for human dopamine D4.4 receptor
Homo sapiens [6] = species on record: Homo sapiens; experiment: Selectivity ratio of Ki for human dopamine D2short receptor to Ki for human dopamine D4.4 receptor
Homo sapiens [7] = species on record: Homo sapiens; experiment: Selectivity ratio of Ki for human dopamine D3 receptor to Ki for human dopamine D4.4 receptor
CHO10001 = experiment: Neutral antagonist activity at human dopamine D4.2 receptor expressed in CHO10001 cells assessed as inhibition of [3H]thymidine incorporation relative to quinpirole; assay type: functional, cell-based
Outline: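 Growing D4.2-expressing CHO10001 cells were stimulated with test compound and given 0.02 μCi [³H]thymidine per well; incorporation was measured. Data from four dose-response experiments were normalized and pooled to give means per concentration, and compared with the full agonist quinpirole.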

[8] = Lipophilicity, log P of the compound at pH 7.4 by HPLC method; settings: buffer
[9] = Octanol-buffer partition coefficient, log P of the compound at pH 7.4 by shake flask method
[10] = Displacement of [3H]WAY100635 from 5-HT1A receptor in porcine cortical membranes
D(1A) dopamine receptor = D(1A) dopamine receptor (Sus scrofa, UniProt P50130); experiment: Displacement of [3H]SCH23390 from dopamine D1 receptor in porcine striatal membranes
[11] = molecular target: T3, D(4) dopamine receptor (Rattus norvegicus) (UniProt P30729); experiment: Binding affinity to dopamine D4 receptor in coliculus of Wistar rat at 5 nmol/L after 30 mins using cresyl violet staining by In vitro autoradiography in presence of 10 uM non-radiolabeled compound
T3 sequence (whole entry): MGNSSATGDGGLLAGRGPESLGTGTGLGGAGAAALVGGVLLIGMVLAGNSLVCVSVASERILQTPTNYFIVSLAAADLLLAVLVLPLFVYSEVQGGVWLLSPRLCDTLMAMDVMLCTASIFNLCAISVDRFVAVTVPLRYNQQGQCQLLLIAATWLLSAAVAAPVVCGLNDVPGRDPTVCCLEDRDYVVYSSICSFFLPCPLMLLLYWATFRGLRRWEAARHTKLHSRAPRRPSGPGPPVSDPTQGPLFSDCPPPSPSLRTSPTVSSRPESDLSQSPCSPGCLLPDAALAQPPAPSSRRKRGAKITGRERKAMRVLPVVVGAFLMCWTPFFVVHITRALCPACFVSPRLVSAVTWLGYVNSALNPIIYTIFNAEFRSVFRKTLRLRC
Outline: (§2)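 Horizontal 20 μm cryostat sections of brains from Wistar rats (4–6 months, 230–250 g) were used. After a 10 min preincubation in 50 mmol/L Tris-HCl pH 7.4 at 22 °C, slices were incubated 30 min with ¹⁸F-radioligand (5 nmol/L, or 10 nmol/L for one tracer). Nonspecific binding was taken with 10 μmol/L spiperone or cold standard; total binding had DMSO alone. Regions were assigned by cresyl violet staining.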

[12] = molecular target: T3, D(4) dopamine receptor (Rattus norvegicus); experiment: Binding affinity to dopamine D4 receptor in coliculus of Wistar rat at 10 nmol/L after 30 mins using cresyl violet staining by In vitro autoradiography in presence of 10 uM non-radiolabeled compound; settings: tested as the 18F-labelled form; outline: as §2
[13] = molecular target: T3, D(4) dopamine receptor (Rattus norvegicus); experiment: Binding affinity to dopamine D4 receptor in medial nuclei of cerebellum in Wistar rat at 10 nmol/L after 30 mins using cresyl violet staining by In vitro autoradiography in presence of 10 uM non-radiolabeled compound; assay type: tissue-based; settings: tested as the 18F-labelled form; outline: as §2
[14] = molecular target: T3, D(4) dopamine receptor (Rattus norvegicus); experiment: Binding affinity to dopamine D4 receptor in Wistar rat brain slices assessed as nonspecific binding at 10 nmol/L measured after 30 mins by In vitro autoradiography presence of nonradioactive ligand; settings: tested as the 18F-labelled form; outline: as §2
[15] = molecular target: T3, D(4) dopamine receptor (Rattus norvegicus); experiment: Binding affinity to dopamine D4 receptor in medial nuclei of cerebellum in Wistar rat at 5 nmol/L after 30 mins using cresyl violet staining by In vitro autoradiography in presence of 10 uM non-radiolabeled compound; assay type: tissue-based; settings: tested as the 18F-labelled form; outline: as §2
[16] = molecular target: T3, D(4) dopamine receptor (Rattus norvegicus); experiment: Binding affinity to dopamine D4 receptor in Wistar rat hippocampus at 5 nmol/L after 30 mins using cresyl violet staining by In vitro autoradiography in presence of 10 uM non-radiolabeled compound; assay type: tissue-based; settings: tested as the 18F-labelled form; outline: as §2
[17] = molecular target: T3, D(4) dopamine receptor (Rattus norvegicus); experiment: Binding affinity to dopamine D4 receptor in Wistar rat frontal cortex at 5 nmol/L after 30 mins using cresyl violet staining by In vitro autoradiography in presence of 10 uM non-radiolabeled compound; assay type: tissue-based; settings: tested as the 18F-labelled form; outline: as §2
[18] = molecular target: T3, D(4) dopamine receptor (Rattus norvegicus); experiment: Binding affinity to dopamine D4 receptor in Wistar rat striatum at 5 nmol/L after 30 mins using cresyl violet staining by In vitro autoradiography in presence of 10 uM non-radiolabeled compound; settings: tested as the 18F-labelled form; outline: as §2
[19] = molecular target: T4, D(4) dopamine receptor (Mus musculus) (UniProt P51436); experiment: Binding affinity to dopamine D4 receptor in NMRI mouse cortex at 20 nmol/L after 30 mins using cresyl violet staining by In vitro autoradiography in presence of 10 uM non-radiolabeled compound; settings: tested as the 18F-labelled form
T4 sequence (whole entry): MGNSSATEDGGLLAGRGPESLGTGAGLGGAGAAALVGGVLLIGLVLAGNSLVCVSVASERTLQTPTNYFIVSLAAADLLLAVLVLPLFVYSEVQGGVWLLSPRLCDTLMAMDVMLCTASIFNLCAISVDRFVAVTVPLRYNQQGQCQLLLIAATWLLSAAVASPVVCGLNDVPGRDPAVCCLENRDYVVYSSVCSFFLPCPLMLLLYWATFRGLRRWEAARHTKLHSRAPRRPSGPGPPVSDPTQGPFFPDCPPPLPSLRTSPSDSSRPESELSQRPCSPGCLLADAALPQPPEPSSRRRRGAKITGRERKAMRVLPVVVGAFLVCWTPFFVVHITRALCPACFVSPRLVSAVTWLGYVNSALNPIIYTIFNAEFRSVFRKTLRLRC
Outline: (§3)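 Sagittal brain slices from female NMRI mice (2–6 months) were preincubated 10 min in 50 mmol/L Tris-HCl pH 7.4 at 22 °C. They were then incubated 30 min with 20 nmol/L [¹⁸F]-ligand plus 10 μmol/L displacer (spiperone or cold standard), or with DMSO alone for total binding. After the ¹⁸F had decayed, regions were identified by cresyl violet staining.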

[20] = molecular target: T4, D(4) dopamine receptor (Mus musculus); experiment: Binding affinity to dopamine D4 receptor in NMRI mouse hippocampus at 20 nmol/L after 30 mins using cresyl violet staining by In vitro autoradiography in presence of 10 uM non-radiolabeled compound; assay type: tissue-based; settings: tested as the 18F-labelled form; outline: as §3
[21] = molecular target: T4, D(4) dopamine receptor (Mus musculus); experiment: Binding affinity to dopamine D4 receptor in NMRI mouse hippocampus dentate gyrus at 20 nmol/L after 30 mins using cresyl violet staining by In vitro autoradiography in presence of 10 uM non-radiolabeled compound; assay type: tissue-based; settings: tested as the 18F-labelled form; outline: as §3
[22] = molecular target: T4, D(4) dopamine receptor (Mus musculus); experiment: Binding affinity to dopamine D4 receptor in NMRI mouse hippocampus cornu ammonis 3 at 20 nmol/L after 30 mins using cresyl violet staining by In vitro autoradiography in presence of 10 uM non-radiolabeled compound; assay type: tissue-based; settings: tested as the 18F-labelled form; outline: as §3
[23] = molecular target: T4, D(4) dopamine receptor (Mus musculus); experiment: Binding affinity to dopamine D4 receptor in NMRI mouse coliculus at 20 nmol/L after 30 mins using cresyl violet staining by In vitro autoradiography in presence of 10 uM non-radiolabeled compound; settings: tested as the 18F-labelled form; outline: as §3
[24] = molecular target: T3, D(4) dopamine receptor (Rattus norvegicus); experiment: Binding affinity to dopamine D4 receptor in Wistar rat thalamus at 5 nmol/L measured after 30 mins; settings: tested as the 18F-labelled form; outline: as §2
[25] = molecular target: T3, D(4) dopamine receptor (Rattus norvegicus); experiment: Binding affinity to dopamine D4 receptor in Wistar rat cortex at 5 nmol/L measured after 30 mins; settings: tested as the 18F-labelled form; outline: as §2

Sequence of D(3) dopamine receptor (P35462 whole entry): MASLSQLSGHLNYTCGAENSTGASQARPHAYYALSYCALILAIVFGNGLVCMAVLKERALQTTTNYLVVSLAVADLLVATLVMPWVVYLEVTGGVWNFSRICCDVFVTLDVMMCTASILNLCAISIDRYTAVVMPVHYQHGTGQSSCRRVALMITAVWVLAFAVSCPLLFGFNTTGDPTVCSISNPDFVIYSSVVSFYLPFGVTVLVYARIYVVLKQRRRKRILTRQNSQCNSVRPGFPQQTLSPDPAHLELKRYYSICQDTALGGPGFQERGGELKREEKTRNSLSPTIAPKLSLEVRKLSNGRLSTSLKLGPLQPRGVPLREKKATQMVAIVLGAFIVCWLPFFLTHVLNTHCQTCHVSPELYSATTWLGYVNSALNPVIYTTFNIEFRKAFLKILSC
Sequence of 5-hydroxytryptamine receptor 2A (P50129 whole entry): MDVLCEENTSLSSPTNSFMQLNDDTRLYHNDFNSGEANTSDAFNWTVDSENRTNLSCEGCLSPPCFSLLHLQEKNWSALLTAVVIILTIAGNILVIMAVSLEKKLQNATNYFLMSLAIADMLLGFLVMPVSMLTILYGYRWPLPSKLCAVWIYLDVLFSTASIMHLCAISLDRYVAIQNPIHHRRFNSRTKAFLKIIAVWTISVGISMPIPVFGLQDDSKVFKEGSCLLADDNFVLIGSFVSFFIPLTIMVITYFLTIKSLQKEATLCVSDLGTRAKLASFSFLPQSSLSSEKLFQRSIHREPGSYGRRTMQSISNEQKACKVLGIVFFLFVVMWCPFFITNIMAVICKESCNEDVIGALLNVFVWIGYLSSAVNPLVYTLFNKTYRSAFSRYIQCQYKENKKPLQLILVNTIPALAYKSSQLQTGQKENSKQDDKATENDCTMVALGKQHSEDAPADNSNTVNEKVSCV
T1 sequence (P14416 whole entry): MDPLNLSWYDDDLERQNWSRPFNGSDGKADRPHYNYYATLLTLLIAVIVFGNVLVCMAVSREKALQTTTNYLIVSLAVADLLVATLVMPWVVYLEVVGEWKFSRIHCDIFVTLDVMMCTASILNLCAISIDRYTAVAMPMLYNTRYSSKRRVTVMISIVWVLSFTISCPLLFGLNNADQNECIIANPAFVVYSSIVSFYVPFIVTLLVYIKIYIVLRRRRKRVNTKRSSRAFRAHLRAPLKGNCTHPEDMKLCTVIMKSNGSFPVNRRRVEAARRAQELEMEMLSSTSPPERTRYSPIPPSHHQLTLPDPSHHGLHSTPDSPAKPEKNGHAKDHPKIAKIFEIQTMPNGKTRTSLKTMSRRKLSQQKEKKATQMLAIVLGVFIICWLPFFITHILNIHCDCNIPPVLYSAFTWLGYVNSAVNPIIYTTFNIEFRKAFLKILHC
Sequence of D(1A) dopamine receptor (P50130 whole entry): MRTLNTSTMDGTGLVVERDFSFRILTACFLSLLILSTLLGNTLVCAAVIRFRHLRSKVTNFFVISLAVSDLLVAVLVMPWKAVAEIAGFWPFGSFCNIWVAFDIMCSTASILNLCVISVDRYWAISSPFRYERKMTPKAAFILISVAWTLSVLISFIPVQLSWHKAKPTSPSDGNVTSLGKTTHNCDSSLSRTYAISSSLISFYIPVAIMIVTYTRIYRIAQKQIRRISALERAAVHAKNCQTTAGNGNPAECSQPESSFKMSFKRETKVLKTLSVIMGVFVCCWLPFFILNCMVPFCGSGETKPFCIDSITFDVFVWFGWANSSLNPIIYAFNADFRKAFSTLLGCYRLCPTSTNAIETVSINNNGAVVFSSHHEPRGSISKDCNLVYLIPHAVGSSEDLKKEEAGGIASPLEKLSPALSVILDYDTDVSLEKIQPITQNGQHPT

SMILES	Ki (D(2) dopamine receptor [1]) [µM]	Ki (D(2) dopamine receptor [2]) [µM]	Ki (D(3) dopamine receptor) [µM]	Ki (D(4) dopamine receptor) [µM]	Ki [3] [µM]	Ki [4] [µM]	Ratio Ki (Homo sapiens [5])	Ratio Ki (Homo sapiens [6])	Ratio Ki (Homo sapiens [7])	Activity (CHO10001)	logP [8]	logD [9]	Ki [10] [µM]	Ki (D(1A) dopamine receptor) [µM]	Activity [12]	other results
COc1cc(CN2CCN(c3ccc4c(c3)OCCO4)CC2)ccc1F	17	16	5.9	0.0042	4.2	3.3	4000	3800	1400	Active	2.44	2.33	5.6	23		
Oc1cc(CN2CCN(c3ccc4c(c3)OCCO4)CC2)ccc1F	9	6.1	4.2	0.0073	2.3	3	1300	830	590	Active	1.7	1.78	6.2	15	Active	Activity ([11]; 10 nmol/L, in the assay text read “10 nmol/L” for “5 nmol/L”, tested as the 18F-labelled form): Active; Activity [13]: Active; Activity [14]: 33%
Fc1ccc(CN2CCN(c3ccc4c(c3)OCCO4)CC2)cc1	7.6	5.7	3.9	0.0011	7	4	6700	5000	3600	Active	2.71		5.2	19		
Fc1ccc(CN2CCN(c3ccc4c(c3)OCCO4)CC2)cn1	29	45	17	0.015	5.8	11				Active			21	35	Active	Activity ([11]; 10 nmol/L, tested as the 18F-labelled form, in the assay text read “10 nmol/L” for “5 nmol/L”): Active; Activity [15]: Active; Activity [16]: inactive; Activity [17]: inactive; Activity [18]: Active; Activity [19]: Active; Activity [20]: Active; Activity [21]: Active; Activity [22]: Active; Activity [23]: Active; Activity [24]: Active; Activity [25]: Active
